We go through 17 compounds from ChEMBL document CHEMBL1129267, “Aryl 1-but-3-ynyl-4-phenyl-1,2,3,6-tetrahydropyridines as potential antipsychotic agents: synthesis and structure-activity relationships” (J Med Chem, 1996).

The subject of test [1] is Rattus norvegicus. In words: In vivo inhibition of locomotor activity in the rat following p.o. administration. The format is functional. As to conditions: po.
Test [2] has as its target T1, D(2) dopamine receptor (Rattus norvegicus, UniProt P61169). The test can be described thus: Binding affinity at Dopamine receptor D2 in rat striatal membrane by [3H]spiperone displacement. The format is cell membranes, Striatum. In short, it runs like this: (§1)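 Rat striatal membranes; [³H]spiperone 0.2 nM final; nonspecific binding defined with (+)-butaclamol 1.0 µM final. Four to six concentrations, each run in triplicate; Ki obtained by nonlinear regression analysis.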

Test [3] addresses T1, D(2) dopamine receptor. In words: Compound was evaluated for their affinity against dopamine receptor D2 by displacing [3H]-spiperone in rat striatal membrane. It is filed as cell membranes, Striatum. In short, it runs like this:
as §1

Test [4] has as its system Mus musculus. The test can be described thus: (§2) Compound was tested for the inhibition of locomotor activity (LMA)by administering Intraperitoneally in mouse. As to conditions: ip. It is filed as functional. In short, it runs like this:
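Mice dosed ip, then tested immediately for 1 h in darkened cylindrical photobeam chambers. Percent inhibition of locomotor activity relative to vehicle-treated animals; ED50 derived from three to six doses, n = 6-18 animals/dose.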

Test [5] deals with Mus musculus. Described as §2. It is filed as functional. As to conditions: ip. The source holds these as a separate data set.
Test [6] deals with Rattus norvegicus. In words: Compound was tested for the inhibition of locomotor activity (LMA)by administering orally in rat. The format is functional. As to conditions: po. The method, boiled down: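 Rats dosed orally 1 h before a 30 min test in darkened cylindrical photobeam chambers. Percent inhibition of locomotor activity relative to vehicle-treated animals; ED50 derived from three to six doses, n = 6-18 animals/dose.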

Each structure is given as a SMILES string.

T1 sequence (P61169 whole entry): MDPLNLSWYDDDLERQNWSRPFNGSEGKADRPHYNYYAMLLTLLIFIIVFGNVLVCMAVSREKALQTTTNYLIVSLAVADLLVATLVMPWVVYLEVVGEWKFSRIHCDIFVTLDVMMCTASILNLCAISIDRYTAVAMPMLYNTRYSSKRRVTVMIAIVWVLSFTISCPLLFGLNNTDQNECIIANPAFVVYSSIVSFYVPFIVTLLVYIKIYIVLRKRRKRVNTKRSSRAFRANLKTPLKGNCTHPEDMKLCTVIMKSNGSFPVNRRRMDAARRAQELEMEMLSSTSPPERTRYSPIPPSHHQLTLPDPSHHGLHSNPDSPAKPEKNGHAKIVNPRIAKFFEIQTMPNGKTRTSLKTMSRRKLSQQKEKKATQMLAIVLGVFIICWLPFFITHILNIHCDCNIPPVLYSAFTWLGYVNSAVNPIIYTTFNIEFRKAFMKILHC

On to `C(#Cc1ccccn1)CCN1CC=C(c2ccccc2)CC1`, for which, in the test on Rattus norvegicus [1], the ED50 (as a rule, the midpoint of the dose-response relation) was 15.8 mg/kg. At D(2) dopamine receptor [2], the Ki (in general, the equilibrium dissociation constant of an inhibitor or competing ligand from its target) is 136 nM.

For `Nc1ccccc1C#CCCN1CC=C(c2ccccc2)CC1`, on D(2) dopamine receptor [3], the Ki is 183 nM. Further, the values for the ED50 in the test on Mus musculus [4] and in the test with Rattus norvegicus [1] were 1.6 mg/kg and 23.9 mg/kg, respectively.

As to `COc1ccc(C#CCCN2CC=C(c3ccccc3)CC2)cc1`, the ED50 was 3.3 mg/kg in the test on Mus musculus [5] and above 30 mg/kg with Rattus norvegicus [1]. The compound also returned a Ki at D(2) dopamine receptor [2] of 327 nM.

The compound `C(#Cc1cccnc1)CCCN1CC=C(c2ccccc2)CC1` came in with an ED50 in the test on Rattus norvegicus [1] of 4.3 mg/kg. This compound also had a Ki at D(2) dopamine receptor [2] of 56 nM.

Take `C(#Cc1cnc2ccccc2c1)CCCN1CC=C(c2ccccc2)CC1`: in the test on Rattus norvegicus [1], the ED50 is 18.6 mg/kg.

The compound `C(#Cc1cnc2ccccc2c1)CN1CC=C(c2ccccc2)CC1` returned an ED50 with Mus musculus [4] above 30 mg/kg. Further, the Ki on D(2) dopamine receptor [2] is above 10000 nM.

As for `C(#Cc1ccc2[nH]ccc2c1)CCN1CC=C(c2ccccc2)CC1`, the 50% effective dose (ED50) in the test with Mus musculus [5] worked out at 1.2 mg/kg; with Rattus norvegicus [1] it was 5.2 mg/kg. Moreover, the affinity on D(2) dopamine receptor [2], expressed as Ki, was 193 nM.

`Oc1ccc(C#CCCN2CC=C(c3ccccc3)CC2)cc1`: the ED50 was above 30 mg/kg in the test on Rattus norvegicus [6] and 1.5 mg/kg in the test on Mus musculus [5]. Further, the Ki at D(2) dopamine receptor [3] was found to be 54 nM.

In the case of `C(#Cc1ccccc1)CCN1CC=C(c2ccccc2)CC1`, the values for the median effective dose (ED50) with Rattus norvegicus [6] and with Mus musculus [5] were 20.5 mg/kg and 9.5 mg/kg, respectively. In addition, the Ki at D(2) dopamine receptor [3] was 284 nM.

Turning to `C(#Cc1ccc2c(c1)OCCO2)CCN1CC=C(c2ccccc2)CC1`, the ED50 in the test with Mus musculus [5] was 2.2 mg/kg; in the test on Rattus norvegicus [1], above 30 mg/kg. For the same compound, the affinity on D(2) dopamine receptor [2] corresponds to a Ki of 127 nM.

The compound `C(#Cc1cnc2ccccc2c1)CCN1CC=C(c2ccccc2)CC1` displayed a Ki on D(2) dopamine receptor [2] of 30 nM.

Turning to `C(#Cc1cccnc1)CCN1CCN(c2ccccn2)CC1`, the median effective dose (ED50) with Mus musculus [4] is 2.2 mg/kg; in the test on Rattus norvegicus [1], above 30 mg/kg.

In the case of `C(#Cc1ccc2occc2c1)CCN1CC=C(c2ccccc2)CC1`, the ED50 in the test on Mus musculus [5] is 2.5 mg/kg; with Rattus norvegicus [1], 10.6 mg/kg. Besides, on D(2) dopamine receptor [2], the affinity corresponds to a Ki of 440 nM.

The compound `C(#Cc1cccnc1)CCN1CCN(c2ncccn2)CC1` returned an ED50 with Mus musculus [5] above 30 mg/kg. The compound also displayed a Ki on D(2) dopamine receptor [2] above 10000 nM.

As to `Fc1ccc(N2CCN(CCC#Cc3cccnc3)CC2)cc1`, the ED50 in the test on Mus musculus [4] was found to be 4.7 mg/kg; in the test with Rattus norvegicus [1], 4.3 mg/kg. Moreover, the Ki on D(2) dopamine receptor [2] stood at 1670 nM.

In the case of `C(#Cc1cccnc1)CCN1CC=C(c2cccs2)CC1`, the median effective dose (ED50) came out at 0.86 mg/kg with Mus musculus [4] and 5 mg/kg in the test with Rattus norvegicus [1]. For the same compound, at D(2) dopamine receptor [2], the Ki was determined as 255 nM.

On to `C(#Cc1cncc2ccccc12)CCN1CC=C(c2ccccc2)CC1`, for which the ED50 in the test with Rattus norvegicus [1] worked out at 3.8 mg/kg. Moreover, affinity at D(2) dopamine receptor [2] was put at a Ki of 73 nM.
